Consider 19 molecules from ChEMBL document CHEMBL2440059, “Antiproliferative, antiandrogenic and cytotoxic effects of novel caffeic acid derivatives in LNCaP human androgen-dependent prostate cancer cells” (Bioorg Med Chem, 2013).

A word on the pIC50: it is the negative decadic logarithm of the IC50, by convention in mol/L. As a reminder, the inhibition is the change of the read-out against control, counted positive when it falls.

pIC50: −log10 of the molar value. Calls of active or inactive are those of the source. The rule behind the calls is not given here.

Assay [1] concerns Radical scavenging activity. The assay is described as follows: Antioxidant activity assessed as DPPH radical scavenging activity after 30 mins by spectrophotometry. Type of assay: functional. In short, it runs like this:
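Ethanolic DPPH ([…], stock) was mixed 1:1 with increasing concentrations of compound in ethanol and held in the dark 30 min at room temperature. Absorbance was read at 520 nm, with control OD accepted within 0.350–0.360. Activity was taken as % inhibition of absorbance and IC50 came from a variable-slope sigmoidal fit. Triplicates, two independent experiments.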
Background: The DPPH test is a chemical assay of radical scavenging.

For assay [2], the system named is LNCaP. The assay is described as follows: Antiproliferative activity against human LNCAP cells after 72 hrs in presence of DHT. Type of assay: functional, cell-based. In short, it runs like this: (§1)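 LNCaP cells (fewer than 18 passages) were seeded at 25 × 10³ cells/well on electrode-microarray plates in phenol red-free medium with 10% stripped FBS. After 24 h they were exposed to compounds with or without 0.1 nM DHT, in 0.2% final DMSO. Proliferation was tracked as impedance in real time over 72 h. Duplicates, three experiments; doubling time was derived from the growth rate.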

Assay [3] has as its system LNCaP. Put plainly: Cytotoxicity against human LNCAP cells assessed as reduction in cell viability after 24 hrs by WST-1 assay. Background: Formazan colour is commonly taken as a measure of viable cells.
Assay [4] concerns LNCaP. Put plainly: Cytotoxicity against human LNCAP cells assessed as reduction in cell viability at 100 uM after 24 hrs by WST-1 assay. Format: functional. Summed up: (§2)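 LNCaP cells were acclimatised 24 h in complete medium, after which the medium was refreshed. Compounds were added from DMSO (0.1% final, 0.1% DMSO controls) over 0.1–100 μM for a 24 h exposure. Quadruplicate wells, three experiments. IC50 came from a variable-slope sigmoidal concentration–response fit.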

The subject of assay [5] is LNCaP. The assay is described as follows: Antiproliferative activity against human LNCAP cells at 1 to 10 uM after 72 hrs in presence of DHT. Format: functional, cell-based. Summed up: as §1
The test system of assay [6] is LNCaP. Put plainly: Antiproliferative activity against human LNCAP cells at 10 uM after 72 hrs in presence of DHT. Format: functional, cell-based. Summed up:
as §1

For assay [7], the system named is LNCaP. The assay is described as follows: Induction of androgen receptor protein expression in human LNCAP cell nucleus at 1 to 30 uM after 24 hrs by chemoluminescence assay in presence of DHT relative to control. Format: functional. In short, it runs like this:
(§3)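 Near-confluent LNCaP cells were switched to steroid-free medium for 24 h, then exposed 24 h to compounds with or without 10 nM DHT. Nuclear and cytoplasmic fractions were extracted and assayed by BCA. Protein (40 μg) was run on SDS-PAGE, blotted to PVDF, and probed overnight at 4 °C with anti-AR, then with an HRP anti-rabbit secondary. Duplicates, three experiments.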

The test system of assay [8] is PC-3. The assay is described as follows: Antiproliferative activity against human PC3 cells after 72 hrs by trypan blue assay. Format: cell-based. The note with it: PC-3, 72 h.
The test system of assay [9] is LNCaP. The assay is described as follows: Reduction of androgen receptor protein expression in human LNCAP cell cytoplasm at > 10 uM after 24 hrs by chemoluminescence assay in presence of DHT. Format: functional, cell-based. In short, it runs like this:
as §3

Assay [10] deals with LNCaP. The assay is described as follows: Induction of androgen receptor protein expression in human LNCAP cell nucleus at > 10 uM after 24 hrs by chemoluminescence assay in presence of DHT. Format: functional, cell-based. In short, it runs like this: as §3
The subject of assay [11] is LNCaP. Put plainly: Antiandrogenic activity in human LNCAP cells assessed as reduction in DHT-stimulated PSA release after 24 hrs by ELISA. Background: In an ELISA, binding on a coated surface is turned into a signal by an enzyme label.
The subject of assay [12] is LNCaP. The assay is described as follows: Induction of androgen receptor protein expression in human LNCAP cell nucleus at 1 to 30 uM after 24 hrs by chemoluminescence assay in presence of DHT relative to cytoplasm. Type of assay: functional. In short, it runs like this: as §3
In assay [13] the test system is LNCaP. The assay is described as follows: Antiproliferative activity against human LNCAP cells at 0.3 uM after 72 hrs in presence of DHT. Format: functional, cell-based. In short, it runs like this: as §1
Assay [14] deals with LNCaP. The assay is described as follows: Cytotoxicity against human LNCAP cells at 1 uM after 24 hrs by WST-1 assay. Format: functional, cell-based. Summed up:
as §2

For `O=C(/C=C/c1ccc(O)c(O)c1)Oc1ccccc1`, the pIC50 in assay [1] is 4.90; in assay [3], 4.18. The Activity entry in [2] is “Dose-dependent effect”.

As to `C=C(C)CCOC(=O)/C=C/c1ccc(O)c(O)c1`, the pIC50 is 5.02 in [1] and 4.69 in [3]. The inhibition at 100 µM in assay [4] was above 80%. Moreover, the outcome in assay [5] was inactive.

Take `O=C(/C=C/c1ccc(O)c(O)c1)OCC(c1ccccc1)c1ccccc1`: the pIC50 is 4.73 in [1] and 4.68 in assay [3]. The Activity entry in [2] is “Dose-dependent effect”. The inhibition at 100 µM in [4] was above 80%. In addition, the result in assay [6] was Active.

Turning to `Cc1ccc(CCOC(=O)/C=C/c2ccc(O)c(O)c2)cc1`, the pIC50 was 4.95 in assay [1] and 4.85 in assay [3]. The Activity entry in [2] is “Dose-dependent effect”. For the same molecule, the inhibition at 100 µM in [4] was above 80%.

Take `O=C(/C=C/c1ccc(O)c(O)c1)OCCc1ccccc1` [CAFFEIC ACID PHENETHYL ESTER]: the pIC50 is 4.78 in assay [1], 4.29 in [8], 4.47 in assay [3] and 5.21 in assay [11]. In addition, the “fold change (FC)” value in [7] and in assay [12] was 5 each time. For the same molecule, the result in [9], in assay [10] and in [13] was Active. Besides, the Activity entry in assay [2] was “Dose-dependent effect”.

Turning to `O=C(/C=C/c1ccc(O)c(O)c1)OCCc1ccc(F)cc1`, the pIC50 was 4.89 in assay [1] and 4.68 in [3]. Further, in assay [2], the Activity result was “Dose-dependent effect”. In [4], the inhibition at 100 µM is above 80%.

As for `O=C(/C=C/c1ccc(O)c(O)c1)OCc1ccccc1` [BENZYL CAFFEATE], the values for the pIC50 in [1] and in [3] were 4.82 and 4.34, respectively. For the same molecule, the Activity entry in assay [2] was “Dose-dependent effect”.

Turning to `O=C(/C=C/c1ccc(O)c(O)c1)NCCc1ccccc1` [CAFFEIC ACID PHENETHYL AMIDE], the negative-log IC50 (pIC50) in assay [1] is 4.86; in assay [3], below 4.00. Further, the Activity result in assay [2] was “Dose-dependent effect”.

On to `O=C(/C=C/c1ccc(O)c(O)c1)OCCCc1ccccc1`, for which the pIC50 in assay [1] is 4.92; in assay [3], 4.58. Besides, the Activity entry in assay [2] was “Dose-dependent effect”. Besides, in assay [4], the inhibition at 100 µM is above 80%.

For the molecule `O=C(O)/C=C/c1ccc(O)c(O)c1` [CAFFEIC ACID], the values for the pIC50 in [1] and in assay [3] were 4.82 and below 4.00, respectively. Moreover, the outcome in [14] was inactive.

For `CCCOC(=O)/C=C/c1ccc(O)c(O)c1`, the pIC50 in assay [1] was 4.85; in assay [3], 4.22. Besides, in assay [2], the Activity entry was “Dose-dependent effect”.

With `O=C(/C=C/c1ccc(O)c(O)c1)OCCC1CCCCC1`, the pIC50 is 4.82 in assay [1], 5.17 in [3] and 5.70 in assay [11]. The “fold change (FC)” value in assay [7] and in assay [12] was 5 each time. Besides, the result in assay [9], in assay [10], in assay [13] and in [6] was Active. Also, the Activity result in assay [2] is “Dose-dependent effect”. The inhibition at 100 µM in assay [4] was above 95%.

`CCOC(=O)/C=C/c1ccc(O)c(O)c1` [ETHYL CAFFEATE]: the values for the pIC50 in [1] and in assay [3] were 4.88 and below 4.00, respectively. In addition, in [5], the outcome was inactive.

Regarding `COC(=O)/C=C/c1ccc(O)c(O)c1` [METHYLCAFFEATE], the pIC50 in assay [1] is 4.67; in [3], below 4.00. Further, in assay [5], the result was inactive.

Consider `CC(C)CCOC(=O)/C=C/c1ccc(O)c(O)c1`, for which the pIC50 was 4.62 in assay [1] and 4.34 in [3].

As for `CC(C)OC(=O)/C=C/c1ccc(O)c(O)c1`, the pIC50 in [1] is 4.89; in assay [3], 4.28.

In the case of `O=C(/C=C/c1ccc(O)c(O)c1)OCCc1cccc2ccccc12`, the pIC50 is 4.88 in assay [1] and 5.03 in assay [3]. Further, the Activity entry in assay [2] is “Dose-dependent effect”. For the same molecule, the inhibition at 100 µM in [4] is above 80%. Further, the result in assay [6] was Active.

On to `CCCCOC(=O)/C=C/c1ccc(O)c(O)c1` [BUTYL CAFFEATE], for which the pIC50 was 4.90 in assay [1] and 4.34 in assay [3].

Consider `COc1ccc(CCOC(=O)/C=C/c2ccc(O)c(O)c2)cc1`, for which the pIC50 in assay [1] is 4.76; in [3], 4.33. Further, the result in assay [5] was inactive.
